pEC50, pKi: −log10 of the molar value.
What was measured:
[1] = target: T1, Transient receptor potential cation channel subfamily V member 1 (Rattus norvegicus, UniProt O35433); experiment: Displacement of [3H]RTX from rat TRPV1 expressed in CHO cells; format: cell-based
Method in brief: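 Binding competition against [³H]RTX on rat TRPV1 heterologously expressed in CHO cells. Mean ± SEM from three or more experiments.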

[2] = target: T1, Transient receptor potential cation channel subfamily V member 1; experiment: Agonist activity at rat TRPV1 expressed in CHO cells assessed as increase of capsaicin-induced calcium uptake; format: functional, cell-based; conditions: for pEC50: read-out: EC50; for EC50: cho
Method in brief: (§1)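 Functional ⁴⁵Ca²⁺ uptake assay in CHO cells heterologously expressing rat TRPV1. Values are mean ± SEM from three or more experiments.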

[3] = target: T1, Transient receptor potential cation channel subfamily V member 1; experiment: Antagonist activity at rat TRPV1 expressed in CHO cells assessed as inhibition of capsaicin-induced calcium uptake; format: functional, cell-based; conditions: for Ki: cho; for pKi: read-out: Ki; method in brief: as §1
[4] = target: Transient receptor potential cation channel subfamily V member 1 (Rattus norvegicus) (UniProt O35433); experiment: Partial antagonist activity at rat TRPV1 expressed in CHO cells assessed as inhibition of capsaicin-induced calcium uptake; format: functional, cell-based; conditions: concentration not given here
Method in brief: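 ⁴⁵Ca²⁺ uptake antagonism assay in CHO cells heterologously expressing rat TRPV1. The value is the extent of partial antagonism of capsaicin-induced uptake. Mean ± SEM from three or more experiments.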

[5] = target: Transient receptor potential cation channel subfamily V member 1 (Rattus norvegicus) (UniProt O35433); experiment: Agonist activity at rat TRPV1 expressed in CHO cells assessed as increase of capsaicin-induced calcium uptake relative to capsaicin; format: functional, cell-based
Method in brief: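 ⁴⁵Ca²⁺ uptake in CHO cells heterologously expressing rat TRPV1. Agonist efficacy is given as % of the maximal calcium uptake induced by 300 nM capsaicin. Mean ± SEM from three or more experiments.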

Sequence of Transient receptor potential cation channel subfamily V member 1 (Rattus norvegicus) (O35433 whole entry): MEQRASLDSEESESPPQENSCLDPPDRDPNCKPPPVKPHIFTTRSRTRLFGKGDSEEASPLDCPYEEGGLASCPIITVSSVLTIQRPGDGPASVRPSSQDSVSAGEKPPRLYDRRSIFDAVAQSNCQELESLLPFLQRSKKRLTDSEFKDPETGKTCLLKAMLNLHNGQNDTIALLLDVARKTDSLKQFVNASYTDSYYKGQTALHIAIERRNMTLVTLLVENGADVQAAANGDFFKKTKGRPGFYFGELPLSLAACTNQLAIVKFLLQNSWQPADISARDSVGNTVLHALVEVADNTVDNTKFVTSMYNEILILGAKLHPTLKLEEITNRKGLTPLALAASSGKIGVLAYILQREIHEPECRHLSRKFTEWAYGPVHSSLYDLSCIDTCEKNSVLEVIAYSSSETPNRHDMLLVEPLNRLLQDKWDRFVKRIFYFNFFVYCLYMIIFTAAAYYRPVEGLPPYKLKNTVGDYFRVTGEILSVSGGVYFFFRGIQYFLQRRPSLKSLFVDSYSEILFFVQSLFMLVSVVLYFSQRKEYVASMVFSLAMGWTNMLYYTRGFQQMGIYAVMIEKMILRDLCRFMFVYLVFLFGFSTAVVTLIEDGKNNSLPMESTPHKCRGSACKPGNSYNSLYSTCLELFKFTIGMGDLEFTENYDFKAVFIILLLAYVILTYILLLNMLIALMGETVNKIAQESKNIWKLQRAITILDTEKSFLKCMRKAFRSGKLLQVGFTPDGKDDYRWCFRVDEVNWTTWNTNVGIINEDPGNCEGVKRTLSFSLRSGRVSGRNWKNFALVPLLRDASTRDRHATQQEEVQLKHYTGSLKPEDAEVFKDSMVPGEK
T1 sequence (O35433 whole entry): as above

Row | SMILES | pKi [1] | pEC50 [2] | Ki [3] | inhibition [4] | Activity [5] | EC50 [2] | pKi [3]
1 | COc1cc(CC(=O)NCC(COC(=O)C(C)(C)C)Cc2ccc(C(C)(C)C)cc2)ccc1N (stereo not given) | 6.97 | 7.64 | Not Active | – | – | – | –
2 | COc1cc(CC(=O)NCC(COC(=O)C(C)(C)C)Cc2ccc(C)c(C)c2)cc(Br)c1O (stereo not given) | 7.25 | – | – | 62% | 43% | – | –
3 | CC(C)(C)C(=O)OCC(CNC(=O)Cc1cc(Br)cc(Br)c1)Cc1ccc(C(C)(C)C)cc1 (stereo not given) | 6.68 | – | – | – | – | Not Active | 6.97
4 | COc1cc(CC(=O)NCc2ccc(C(C)(C)C)cc2)c(Br)cc1OC(C)=O | 6.41 | – | – | 59% | 60% | – | –
5 | CC(C)(C)C(=O)OCC(CNC(=O)Cc1ccc(N)c(Br)c1)Cc1ccc(C(C)(C)C)cc1 (stereo not given) | 7.24 | – | – | 27% | 59% | – | –
6 | CC(C)(C)C(=O)OCC(CNC(=O)Cc1ccc(N)c(Cl)c1)Cc1ccc(C(C)(C)C)cc1 (stereo not given) | 6.10 | – | – | 24% | 85% | – | –
7 | COc1cc(CC(=O)NCC(COC(=O)C(C)(C)C)Cc2ccc(C(C)(C)C)cc2)cc(Cl)c1N (stereo not given) | 7.47 | – | – | – | – | Not Active | 8.39
8 | COc1cc(CC(=O)NCC(COC(=O)C(C)(C)C)Cc2ccc(C)c(C)c2)cc(I)c1O (stereo not given) | 5.79 | – | – | – | 6% | – | 6.65
9 | COc1cc(CC(=O)NCC(COC(=O)C(C)(C)C)Cc2ccc(C(C)(C)C)cc2)cc(I)c1O (stereo not given) | 7.66 | – | – | – | – | Not Active | 8.55
10 | COc1cc(CC(=O)NCC(COC(=O)C(C)(C)C)Cc2ccc(C)c(C)c2)cc(I)c1OC(C)=O (stereo not given) | 5.34 | – | – | 59% | 12% | – | –
11 | COc1cc(CC(=O)NCc2ccc(C(C)(C)C)cc2)cc(I)c1OC(C)=O | 7.03 | – | – | – | – | Not Active | 7.32
12 | COc1cc(CC(=O)NCC(COC(=O)C(C)(C)C)Cc2ccc(C(C)(C)C)cc2)c(Cl)cc1O (stereo not given) | 7.42 | – | – | 39% | 61% | – | –
13 | COc1cc(CC(=O)NCc2ccc(C(C)(C)C)cc2)cc(Br)c1O | 7.04 | – | – | – | 11% | – | 6.77
14 | COc1cc(CC(=O)NCC(COC(=O)C(C)(C)C)Cc2ccc(C(C)(C)C)cc2)ccc1O (stereo not given) | 7.88 | 8.39 | Not Active | – | – | – | –
15 | COc1cc(CC(=O)NCc2ccc(C(C)(C)C)cc2)c(I)cc1O | 6.07 | – | – | 55% | 17% | – | –
16 | COc1cc(CC(=O)NCc2ccc(C(C)(C)C)cc2)ccc1O | 6.18 | 7.09 | Not Active | – | – | – | –
17 | COc1cc(CC(=O)NCc2ccc(C(C)(C)C)cc2)c(Cl)cc1O | 6.31 | 6.87 | Not Active | – | – | – | –
18 | COc1cc(CC(=O)NCc2ccc(C(C)(C)C)cc2)c(I)cc1OC(C)=O | 6.42 | – | – | 85% | 8% | – | –
19 | COc1cc(CC(=O)NCc2ccc(C(C)(C)C)cc2)c(Cl)cc1OC(C)=O | 6.41 | – | – | 62% | 83% | – | –
20 | COc1cc(CC(=O)NCc2ccc(C(C)(C)C)cc2)cc(Cl)c1OC(C)=O | 6.69 | – | – | – | 22% | – | 6.24
21 | COc1cc(CC(=O)NCC(COC(=O)C(C)(C)C)Cc2ccc(C(C)(C)C)cc2)c(I)cc1OC(C)=O (stereo not given) | 7.71 | – | – | – | – | Not Active | 7.28
22 | CC(C)(C)C(=O)OCC(CNC(=O)Cc1cc(Cl)c(O)c(Cl)c1)Cc1ccc(C(C)(C)C)cc1 (stereo not given) | 8.03 | – | – | – | – | Not Active | 8.37

Row | SMILES | pKi [1] | pEC50 [2] | Ki [3] | inhibition [4] | Activity [5] | EC50 [2] | pKi [3]
23 | COc1cc(CC(=O)NCC(COC(=O)C(C)(C)C)Cc2ccc(C(C)(C)C)cc2)ccc1NS(C)(=O)=O (stereo not given) | 7.07 | – | – | 15% | 72% | – | –
24 | CCCCCCCCC(=O)NCc1cc(OC)c(O)cc1I | – | – | – | – | – | Not Active | –
25 | COc1cc(CC(=O)NCC(COC(=O)C(C)(C)C)Cc2ccc(C(C)(C)C)cc2)cc(Cl)c1O (stereo not given) | 7.51 | – | – | 76% | 25% | – | –
26 | CC(C)(C)C(=O)OCC(CNC(=O)Cc1cc(Br)c(N)c(Br)c1)Cc1ccc(C(C)(C)C)cc1 (stereo not given) | 7.95 | – | – | – | – | Not Active | 8.37
27 | COc1cc(CC(=O)NCC(COC(=O)C(C)(C)C)Cc2ccc(C(C)(C)C)cc2)c(I)cc1O (stereo not given) | 7.68 | – | – | – | – | Not Active | 7.87
28 | COc1cc(CC(=O)NCc2ccc(C(C)(C)C)cc2)cc(Cl)c1O | 6.79 | – | – | 66% | 25% | – | –
29 | COc1cc(CC(=O)NCC(COC(=O)C(C)(C)C)Cc2ccc(C)c(C)c2)c(I)cc1O (stereo not given) | 6.94 | – | – | 53% | 23% | – | –
30 | CC(C)(C)C(=O)OCC(CNC(=O)Cc1cc(Br)c(O)c(Br)c1)Cc1ccc(C(C)(C)C)cc1 (stereo not given) | 7.69 | – | – | – | – | Not Active | 7.97
31 | CC(C)(C)C(=O)OCC(CNC(=O)Cc1ccc(O)c(Br)c1)Cc1ccc(C(C)(C)C)cc1 (stereo not given) | 7.60 | – | – | 38% | 72% | – | –
32 | COc1cc(CC(=O)NCc2ccc(C(C)(C)C)cc2)c(Br)cc1O | 6.44 | – | – | 42% | 37% | – | –
33 | COc1cc(CC(=O)NCC(COC(=O)C(C)(C)C)Cc2ccc(C(C)(C)C)cc2)c(Br)cc1O (stereo not given) | 7.60 | – | – | 76% | 21% | – | –
34 | CC(C)(C)C(=O)OCC(CNC(=O)Cc1cc(Cl)c(N)c(Cl)c1)Cc1ccc(C(C)(C)C)cc1 (stereo not given) | 8.03 | – | – | – | – | Not Active | 8.40
35 | COc1cc(CC(=O)NCc2ccc(C(C)(C)C)cc2)cc(I)c1O | 7.05 | – | – | – | – | Not Active | 7.76
36 | COc1cc(CC(=O)NCC(COC(=O)C(C)(C)C)Cc2ccc(C(C)(C)C)cc2)cc(Cl)c1OC(C)=O (stereo not given) | 7.68 | – | – | 58% | 28% | – | –
37 | COc1cc(CC(=O)NCC(COC(=O)C(C)(C)C)Cc2ccc(C(C)(C)C)cc2)c(Br)cc1NS(C)(=O)=O (stereo not given) | 7.37 | – | – | 64% | 14% | – | –
38 | COc1cc(CC(=O)NCC(COC(=O)C(C)(C)C)Cc2ccc(C(C)(C)C)cc2)c(Br)cc1OC(C)=O (stereo not given) | 7.46 | – | – | 63% | 22% | – | –
39 | COc1cc(CC(=O)NCC(COC(=O)C(C)(C)C)Cc2ccc(C(C)(C)C)cc2)cc(I)c1OC(C)=O (stereo not given) | 7.69 | – | – | – | – | Not Active | 7.72
40 | COc1cc(CC(=O)NCC(COC(=O)C(C)(C)C)Cc2ccc(C(C)(C)C)cc2)c(Cl)cc1OC(C)=O (stereo not given) | 7.60 | – | – | 36% | 53% | – | –
41 | COc1cc(CC(=O)NCc2ccc(C(C)(C)C)cc2)cc(Br)c1OC(C)=O | 6.78 | – | – | 89% | 9% | – | –
42 | COc1cc(CC(=O)NCC(COC(=O)C(C)(C)C)Cc2ccc(C(C)(C)C)cc2)cc(Br)c1N (stereo not given) | 7.10 | – | – | – | – | Not Active | 8.47
43 | COc1cc(CC(=O)NCC(COC(=O)C(C)(C)C)Cc2ccc(C(C)(C)C)cc2)cc(Br)c1OC(C)=O (stereo not given) | 7.87 | – | – | – | – | Not Active | 7.14
44 | COc1cc(CC(=O)NCC(COC(=O)C(C)(C)C)Cc2ccc(C(C)(C)C)cc2)cc(Br)c1O (stereo not given) | 8.03 | – | – | – | – | Not Active | 8.06

From ChEMBL document CHEMBL1275346, “Halogenation of 4-hydroxy/amino-3-methoxyphenyl acetamide TRPV1 agonists showed enhanced antagonism to capsaicin” (Bioorg Med Chem, 2010)
